We go through 2 compounds from PMC9942841 (Proceedings of the National Academy of Sciences of the …, 2023).

One data set concerns nude mice. Kind of data set: In vivo safety assay. The note with it: 10 mg/kg or 20 mg/kg subcutaneously, 24 h after injection. On the set-up: species or system mouse. The method in brief: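 Twelve 6-week-old female athymic NU/NU nude mice were randomised into 3 groups of 4. Groups received 10 or 20 mg/kg test compound injected subcutaneously into the back skin. Serum was assayed for ALT, AST, urea, CREA and UA. Heart, liver, spleen, lung and kidney were examined histologically by H&E. Error bars are SD from 3 biological replicates.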

The test system of data set [1] is mixed P. aeruginosa–S. aureus biofilms. Kind of data set: Clearance of established biofilm. Format: cell-based, Pseudomonas aeruginosa + Staphylococcus aureus. As to conditions: concentrations <32 μM in PBS, 24 h, 37°C; crystal violet, 595 nm. In outline:
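Preformed mixed P. aeruginosa–S. aureus biofilms were treated with the test compound, with gentamicin as comparator. Residual biomass was stained with crystal violet, and the solubilised dye was read spectrophotometrically at 595 nm. Results are expressed as biofilm percentage. The assay was run in both 96-well round-bottom plates and round-bottom tubes.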

Peptide text beside a SMILES is read from it.

Take `NCCCC[C@H](NC(=O)[C@H](CCCCN)NC(=O)[C@H](Cc1c[nH]c2ccccc12)NC(=O)[C@H](CCCCN)NC(=O)[C@H](CCCCN)NC(=O)[C@H](Cc1c[nH]c2ccccc12)NC(=O)[C@@H](N)Cc1c[nH]c2ccccc12)C(=O)N[C@@H](Cc1c[nH]c2ccccc12)C(=O)N[C@@H](Cc1c[nH]c2ccccc12)C(N)=O` [Peptide K6] (H-WWKKWKKWW-NH2): in the data set with nude mice, the “Histological examination of heart, liver, spleen, kidneys, lungs (H&E)” value is “no abnormalities”; the “Serum levels of ALT, AST, UA, urea and CREA” value is recorded as “within normal range”.

As for `CNC(C)C1CCC(N)C(OC2C(N)CC(N)C(OC3OCC(C)(O)C(NC)C3O)C2O)O1` (stereo not drawn) [Gentamicin, gentamicin], the “Effect on preestablished mixed biofilm” value in data set [1] is “little impact”.
